Data published in ChEMBL document CHEMBL3526048, “In vitro metabolism of rivoglitazone, a novel peroxisome proliferator-activated receptor γ agonist, in rat, monkey, and human liver microsomes and freshly isolated hepatocytes” (Drug Metab Dispos, 2011).

How the values were obtained:
Cytochrome P450 1A2 = target: T1, Cytochrome P450 1A2 (Homo sapiens, UniProt P05177); assay: Activity of human CYP1A2 expressed in microsomes isolated from baculovirus infected insect cell assessed as enzyme-mediated compound formation treated with [14C]-rivoglitazone at 20 uM after 2 hrs by radio-HPLC/LC-MS/MS analysis in presence of NADPH-generating system and NADPH-generating system/SAM; type: ADME
T1 sequence (P05177 whole entry): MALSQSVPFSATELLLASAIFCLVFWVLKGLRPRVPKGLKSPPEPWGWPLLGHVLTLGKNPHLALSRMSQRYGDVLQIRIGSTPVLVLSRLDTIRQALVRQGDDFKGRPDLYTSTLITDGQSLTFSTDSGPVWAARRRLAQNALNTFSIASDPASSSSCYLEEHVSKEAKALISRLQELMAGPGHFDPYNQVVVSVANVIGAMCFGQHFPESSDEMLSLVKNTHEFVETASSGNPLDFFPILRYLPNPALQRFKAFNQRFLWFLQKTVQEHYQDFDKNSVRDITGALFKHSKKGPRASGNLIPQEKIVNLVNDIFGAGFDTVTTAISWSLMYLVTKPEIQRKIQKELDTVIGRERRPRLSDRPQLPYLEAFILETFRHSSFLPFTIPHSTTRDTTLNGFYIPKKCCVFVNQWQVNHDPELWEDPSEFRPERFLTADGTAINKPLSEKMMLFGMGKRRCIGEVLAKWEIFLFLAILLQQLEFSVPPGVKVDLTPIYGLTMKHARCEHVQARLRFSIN
Procedure, shortened: (§1)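 Baculovirus/insect-cell microsomes expressing single human CYPs, 1 mg/ml protein, with 50 mM potassium phosphate (pH 7.4) or 100 mM Tris-HCl (pH 7.5). NADPH-generating system: 2 mM NADP⁺, 20 mM glucose 6-phosphate, 2 units/ml G6PDH, 10 mM MgCl₂. [¹⁴C]rivoglitazone at 20 μM, 2 h at 37°C with shaking. Control used insect-cell control supersomes. Stopped with acetonitrile; supernatant concentrated under nitrogen; metabolites analysed by radio-HPLC, LC-MS and LC-MS/MS.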

Cytochrome P450 2C19 = Cytochrome P450 2C19 (Homo sapiens, UniProt P33261); assay: Activity of human CYP2C19 expressed in microsomes isolated from baculovirus infected insect cell assessed as enzyme-mediated compound formation treated with [14C]-rivoglitazone at 20 uM after 2 hrs by radio-HPLC/LC-MS/MS analysis in presence of NADPH-generating system and NADPH-generating system/SAM; type: ADME; procedure, shortened: as §1
Hepatocyte [1] = assay: Drug level in rat hepatocytes treated with [14C]-rivoglitazone at 30 uM after 3 hrs by radio-HPLC/LC-MS/MS analysis in presence of NADPH-generating system and NADPH-generating system/SAM; type: ADME, cell-based
Cytochrome P450 3A4 = Cytochrome P450 3A4 (Homo sapiens, UniProt P08684); assay: Activity of human CYP3A4 expressed in microsomes isolated from baculovirus infected insect cell assessed as enzyme-mediated compound formation treated with [14C]-rivoglitazone at 20 uM after 2 hrs by radio-HPLC/LC-MS/MS analysis in presence of NADPH-generating system and NADPH-generating system/SAM; type: ADME
Liver microsome [2] = assay: Drug level in human liver microsomes treated with [14C]-rivoglitazone at 20 uM after 2 hrs by radio-HPLC/LC-MS/MS analysis in presence of NADPH-generating system and NADPH-generating system/SAM; type: ADME
Procedure, shortened: (§2)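 Pooled male liver microsomes (1 mg/ml protein; rat from 94 Sprague-Dawley, monkey from 8 cynomolgus, human from 23 donors) were incubated with [¹⁴C]rivoglitazone (20 μM). Buffer: 10 mM potassium phosphate (pH 7.4). Cofactors: NADPH-generating system (2 mM NADP⁺, 20 mM G6P, 2 U/ml G6PDH, 10 mM MgCl₂), with or without 2 mM SAM. Incubation 2 h at 37°C with shaking; controls lacked NADPH system and SAM alone. Acetonitrile stop, radio-HPLC plus LC-MS.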

Cytochrome P450 3A5 = Cytochrome P450 3A5 (Homo sapiens, UniProt P20815); assay: Activity of human CYP3A5 expressed in microsomes isolated from baculovirus infected insect cell assessed as enzyme-mediated compound formation treated with [14C]-rivoglitazone at 20 uM after 2 hrs by radio-HPLC/LC-MS/MS analysis in presence of NADPH-generating system and NADPH-generating system/SAM; type: ADME
Procedure, shortened: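 cDNA-expressed human CYP3A5 in baculovirus-insect-cell microsomes (1 mg/ml protein) was incubated with [¹⁴C]rivoglitazone (20 μM) in 50 mM potassium phosphate (pH 7.4) or 100 mM Tris-HCl (pH 7.5). NADPH-generating system: 2 mM NADP⁺, 20 mM glucose 6-phosphate, 2 units/ml G6PDH, 10 mM MgCl₂. Incubation ran 2 h at 37°C with shaking; insect-cell control supersomes served as control. Acetonitrile stop, supernatant concentrated, then radio-HPLC, LC-MS and LC-MS/MS.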

Liver microsome [3] = assay: Drug level in Sprague-Dawley rat liver microsomes treated with [14C]-rivoglitazone at 20 uM after 2 hrs by radio-HPLC/LC-MS/MS analysis in presence of NADPH-generating system and NADPH-generating system/SAM; type: ADME; procedure, shortened: as §2
[4] = Retention time of the compound by LC-MS/MS analysis; type: physicochemical
Procedure, shortened: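 LC-MS/MS used a YMC-Pack ODS-A column (1.5 × 150 mm, 5 μm) at 30°C, 0.1 ml/min. Mobile phase was water and acetonitrile, each with 0.01% TFA. Gradient: 12→60% B over 30 min, →90% B over 5 min, hold 5 min. Detection was UV 220 nm with positive ESI Q-TOF (capillary 3300 V, cone 45 V), collision energy 20 eV and xenon as collision gas.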

Hepatocyte [5] = assay: Drug level in human hepatocytes treated with [14C]-rivoglitazone at 30 uM after 3 hrs by radio-HPLC/LC-MS/MS analysis in presence of NADPH-generating system and NADPH-generating system/SAM; type: ADME, cell-based
[6] = Drug level in cynomolgus monkey liver microsomes treated with [14C]-rivoglitazone at 20 uM after 2 hrs by radio-HPLC/LC-MS/MS analysis in presence of NADPH-generating system and NADPH-generating system/SAM; type: ADME, Macaca fascicularis; procedure, shortened: as §2
Cytochrome P450 2C9 = Cytochrome P450 2C9 (Homo sapiens, UniProt P11712); assay: Activity of human CYP2C9 expressed in microsomes isolated from baculovirus infected insect cell assessed as enzyme-mediated compound formation treated with [14C]-rivoglitazone at 20 uM after 2 hrs by radio-HPLC/LC-MS/MS analysis in presence of NADPH-generating system and NADPH-generating system/SAM; type: ADME
Cytochrome P450 2D6 = Cytochrome P450 2D6 (Homo sapiens, UniProt P10635); assay: Activity of human CYP2D6 expressed in microsomes isolated from baculovirus infected insect cell assessed as enzyme-mediated compound formation treated with [14C]-rivoglitazone at 20 uM after 2 hrs by radio-HPLC/LC-MS/MS analysis in presence of NADPH-generating system and NADPH-generating system/SAM; type: ADME
Plasma = assay: Drug level in po dosed monkey plasma treated with [14C]-rivoglitazone; type: ADME, organism-based, Macaca mulatta; settings: rhesus monkey, in vivo
Cytochrome P450 2C8 = target: T2, Cytochrome P450 2C8 (Homo sapiens, UniProt P10632); assay: Activity of human CYP2C8 expressed in microsomes isolated from baculovirus infected insect cell assessed as enzyme-mediated compound formation treated with [14C]-rivoglitazone at 20 uM after 2 hrs by radio-HPLC/LC-MS/MS analysis in presence of NADPH-generating system and NADPH-generating system/SAM; type: ADME; procedure, shortened: as §1
T2 sequence (P10632 whole entry): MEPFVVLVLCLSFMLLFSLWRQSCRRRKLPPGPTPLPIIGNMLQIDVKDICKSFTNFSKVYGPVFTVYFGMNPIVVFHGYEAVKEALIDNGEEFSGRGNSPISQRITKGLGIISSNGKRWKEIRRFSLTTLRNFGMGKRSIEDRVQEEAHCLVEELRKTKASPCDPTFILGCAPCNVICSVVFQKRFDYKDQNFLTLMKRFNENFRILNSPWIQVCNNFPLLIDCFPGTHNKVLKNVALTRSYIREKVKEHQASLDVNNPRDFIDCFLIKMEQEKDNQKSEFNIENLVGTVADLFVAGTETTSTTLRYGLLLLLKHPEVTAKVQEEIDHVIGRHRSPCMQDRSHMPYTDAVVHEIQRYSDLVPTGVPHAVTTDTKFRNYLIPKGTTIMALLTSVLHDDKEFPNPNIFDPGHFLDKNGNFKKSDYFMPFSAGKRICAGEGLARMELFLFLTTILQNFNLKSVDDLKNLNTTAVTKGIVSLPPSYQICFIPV

[7] = Drug level in po dosed monkey liver microsomes treated with [14C]-rivoglitazone; type: ADME, organism-based, Macaca mulatta; settings: rhesus monkey, in vivo
[8] = Drug level in po dosed monkey bile treated with [14C]-rivoglitazone; type: ADME, organism-based, Macaca mulatta; settings: rhesus monkey, in vivo

Cytochrome P450 3A4, sequence (P08684 whole entry): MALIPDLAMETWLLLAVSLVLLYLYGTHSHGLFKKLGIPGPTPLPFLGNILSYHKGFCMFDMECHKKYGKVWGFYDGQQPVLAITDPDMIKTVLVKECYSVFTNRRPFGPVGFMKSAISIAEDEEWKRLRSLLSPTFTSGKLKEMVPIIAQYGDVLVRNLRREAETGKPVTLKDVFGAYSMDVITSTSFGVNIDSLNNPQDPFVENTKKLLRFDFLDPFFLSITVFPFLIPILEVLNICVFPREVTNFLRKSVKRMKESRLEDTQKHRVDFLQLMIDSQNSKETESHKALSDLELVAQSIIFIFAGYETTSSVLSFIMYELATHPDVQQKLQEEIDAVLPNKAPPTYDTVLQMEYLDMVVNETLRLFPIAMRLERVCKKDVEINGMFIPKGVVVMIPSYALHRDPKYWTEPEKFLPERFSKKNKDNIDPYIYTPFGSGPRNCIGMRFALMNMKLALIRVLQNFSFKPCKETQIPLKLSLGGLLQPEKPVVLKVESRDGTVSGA
Cytochrome P450 2C19, sequence (P33261 whole entry): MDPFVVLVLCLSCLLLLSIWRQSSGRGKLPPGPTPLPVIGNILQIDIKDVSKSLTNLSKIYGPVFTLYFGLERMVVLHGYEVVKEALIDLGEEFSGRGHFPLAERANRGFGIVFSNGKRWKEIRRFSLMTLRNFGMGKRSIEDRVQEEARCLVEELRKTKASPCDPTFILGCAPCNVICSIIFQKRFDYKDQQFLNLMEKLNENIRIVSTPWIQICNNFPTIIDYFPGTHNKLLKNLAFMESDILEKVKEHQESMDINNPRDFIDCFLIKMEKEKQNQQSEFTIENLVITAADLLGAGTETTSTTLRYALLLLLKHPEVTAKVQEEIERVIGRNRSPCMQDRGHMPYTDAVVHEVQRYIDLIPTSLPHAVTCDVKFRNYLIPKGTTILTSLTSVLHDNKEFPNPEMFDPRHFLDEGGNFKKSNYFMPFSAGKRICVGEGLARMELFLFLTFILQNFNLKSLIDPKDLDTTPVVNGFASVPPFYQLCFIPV
Cytochrome P450 2C9, sequence (P11712 whole entry): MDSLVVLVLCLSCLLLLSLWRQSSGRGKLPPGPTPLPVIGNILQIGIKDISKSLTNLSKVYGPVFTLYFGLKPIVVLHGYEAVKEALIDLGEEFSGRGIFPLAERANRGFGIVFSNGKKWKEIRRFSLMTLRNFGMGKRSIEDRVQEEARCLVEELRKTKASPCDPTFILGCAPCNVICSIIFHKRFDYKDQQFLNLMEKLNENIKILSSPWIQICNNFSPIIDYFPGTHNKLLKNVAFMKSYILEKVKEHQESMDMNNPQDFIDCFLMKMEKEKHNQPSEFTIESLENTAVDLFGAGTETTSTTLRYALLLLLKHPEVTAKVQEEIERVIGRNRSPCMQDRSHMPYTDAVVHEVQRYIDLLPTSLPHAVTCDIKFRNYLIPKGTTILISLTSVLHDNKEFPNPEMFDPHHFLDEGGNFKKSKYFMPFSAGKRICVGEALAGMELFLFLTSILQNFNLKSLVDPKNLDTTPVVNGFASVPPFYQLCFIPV
Cytochrome P450 2D6, sequence (P10635 whole entry): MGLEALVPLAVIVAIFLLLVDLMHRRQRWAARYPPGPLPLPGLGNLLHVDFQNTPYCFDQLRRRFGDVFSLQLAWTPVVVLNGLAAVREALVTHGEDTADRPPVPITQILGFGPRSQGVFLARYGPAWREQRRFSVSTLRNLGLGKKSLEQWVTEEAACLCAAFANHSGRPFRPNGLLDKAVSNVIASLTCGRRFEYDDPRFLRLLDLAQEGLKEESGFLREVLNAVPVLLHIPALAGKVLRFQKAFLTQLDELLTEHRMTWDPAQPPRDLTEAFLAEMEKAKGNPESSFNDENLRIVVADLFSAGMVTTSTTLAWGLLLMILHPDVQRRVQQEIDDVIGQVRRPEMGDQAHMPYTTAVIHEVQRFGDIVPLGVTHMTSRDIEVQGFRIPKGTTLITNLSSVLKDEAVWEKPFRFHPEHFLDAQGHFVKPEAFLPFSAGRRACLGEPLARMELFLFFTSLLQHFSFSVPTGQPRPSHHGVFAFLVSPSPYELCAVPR
Cytochrome P450 3A5, sequence (P20815 whole entry): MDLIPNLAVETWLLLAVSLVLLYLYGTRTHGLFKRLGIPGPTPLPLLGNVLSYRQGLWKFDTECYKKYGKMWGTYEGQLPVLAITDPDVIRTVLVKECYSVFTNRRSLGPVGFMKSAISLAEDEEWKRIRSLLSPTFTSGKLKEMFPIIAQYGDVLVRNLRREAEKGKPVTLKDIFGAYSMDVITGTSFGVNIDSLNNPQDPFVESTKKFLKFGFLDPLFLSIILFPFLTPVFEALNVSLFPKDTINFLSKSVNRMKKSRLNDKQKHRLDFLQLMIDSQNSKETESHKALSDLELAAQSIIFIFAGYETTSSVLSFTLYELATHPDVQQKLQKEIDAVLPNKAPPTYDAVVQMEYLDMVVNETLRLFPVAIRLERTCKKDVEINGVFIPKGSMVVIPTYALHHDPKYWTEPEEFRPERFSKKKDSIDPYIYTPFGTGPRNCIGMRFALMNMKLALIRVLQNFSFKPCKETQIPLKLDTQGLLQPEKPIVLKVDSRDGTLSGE

COc1ccc2nc(COc3ccc(CC4SC(=O)NC4=O)cc3)[nH]c2c1 (stereo unspecified)
Drug metabolism (Cytochrome P450 1A2): metabolite_detected | Drug metabolism (Cytochrome P450 2C19): metabolite_detected | Drug metabolism (Hepatocyte [1]): metabolite_detected | Drug metabolism (Cytochrome P450 3A4): metabolite_detected | Drug metabolism (Liver microsome [2]): metabolite_detected | Drug metabolism (Cytochrome P450 3A5): metabolite_detected | Drug metabolism (Liver microsome [3]): metabolite_detected | Retention_time [4]: 20.9 min | Drug metabolism (Hepatocyte [5]): metabolite_detected | Drug metabolism [6]: metabolite_detected | Drug metabolism (Cytochrome P450 2C9): metabolite_detected | Drug metabolism (Cytochrome P450 2D6): metabolite_detected | Drug metabolism (Plasma): metabolite_detected | Drug metabolism (Cytochrome P450 2C8): metabolite_detected | Drug metabolism [7]: metabolite_detected | Drug metabolism [8]: metabolite_detected
